Results as given in ChEMBL document CHEMBL1129338, “Inhibitors of acyl-CoA:cholesterol O-acyltransferase. synthesis and pharmacological activity of (+/-)-2-dodecyl-alpha-phenyl-N-(2,4,6-trimethoxyphenyl)-2H-tetrazole-5- acetamide and structurally related tetrazole amide derivatives” (J Med Chem, 1996).

Key:
[1] = biological target: T1, Sterol O-acyltransferase 1 (Rattus norvegicus, UniProt O70536); test: In vitro inhibitory activity against acyl coenzyme A:cholesterol acyltransferase 1 of liver microsomes isolated from cholesterol-fed rats.
T1 sequence (O70536 whole entry): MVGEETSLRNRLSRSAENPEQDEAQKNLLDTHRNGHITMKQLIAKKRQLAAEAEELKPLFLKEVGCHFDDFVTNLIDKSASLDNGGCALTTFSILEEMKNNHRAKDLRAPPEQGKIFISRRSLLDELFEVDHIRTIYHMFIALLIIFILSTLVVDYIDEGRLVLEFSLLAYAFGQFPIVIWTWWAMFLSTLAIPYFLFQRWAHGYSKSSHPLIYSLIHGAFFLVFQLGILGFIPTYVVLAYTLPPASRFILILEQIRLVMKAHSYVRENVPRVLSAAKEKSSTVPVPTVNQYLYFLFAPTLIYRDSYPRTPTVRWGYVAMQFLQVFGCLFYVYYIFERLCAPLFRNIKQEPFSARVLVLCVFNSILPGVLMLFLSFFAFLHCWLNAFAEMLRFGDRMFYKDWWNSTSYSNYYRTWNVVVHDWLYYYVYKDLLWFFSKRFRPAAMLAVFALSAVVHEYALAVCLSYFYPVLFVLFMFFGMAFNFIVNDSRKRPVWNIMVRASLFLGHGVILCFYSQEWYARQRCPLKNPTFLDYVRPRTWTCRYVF
Procedure, shortened: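 ACAT inhibition was measured in hepatic microsomes isolated from cholesterol-fed rats. Each determination was run in triplicate, and IC50 was reported.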

[2] = biological target: T2, Sterol O-acyltransferase 1 (Mus musculus) (UniProt Q61263); test: In vitro inhibitory activity against acyl coenzyme A:cholesterol acyltransferase 1 in cell culture assay using murine IC-21 macrophages at 0.1 uM
T2 sequence (whole entry): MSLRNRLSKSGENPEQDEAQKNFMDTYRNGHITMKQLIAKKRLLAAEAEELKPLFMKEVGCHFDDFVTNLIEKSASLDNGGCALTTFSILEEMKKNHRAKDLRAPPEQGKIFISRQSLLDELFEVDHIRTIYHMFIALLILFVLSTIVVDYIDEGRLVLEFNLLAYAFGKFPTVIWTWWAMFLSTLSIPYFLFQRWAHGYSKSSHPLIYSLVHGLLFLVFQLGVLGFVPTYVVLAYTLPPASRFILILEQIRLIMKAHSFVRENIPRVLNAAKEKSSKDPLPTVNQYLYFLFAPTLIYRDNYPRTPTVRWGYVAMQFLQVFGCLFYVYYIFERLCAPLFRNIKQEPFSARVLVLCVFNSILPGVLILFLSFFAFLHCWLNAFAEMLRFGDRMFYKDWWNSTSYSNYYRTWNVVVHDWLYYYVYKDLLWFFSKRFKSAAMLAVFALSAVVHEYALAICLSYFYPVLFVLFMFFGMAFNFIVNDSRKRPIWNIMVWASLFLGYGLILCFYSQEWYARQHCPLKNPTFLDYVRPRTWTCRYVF
Procedure, shortened: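 IC-21 mouse macrophages were preincubated 16 h in serum-free DMEM with 20 µM albumin and phosphatidylserine/cholesterol vesicles. The vesicles were sonicated in 150 mM NaCl, 5 mM MOPS, 1 mM EDTA, pH 7.4, and filter-sterilized. Medium was then replaced with serum-free DMEM containing the compound in DMSO at 0.1 µM. Percent inhibition was read, with cell protein measured by the Lowry method.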

[3] = system: Rattus norvegicus; test: Percent change in total cholesterol (TC) in cholic acid (0.5%)-, cholesterol (1.5%) -, and peanut oil (5.5%)- fed rats at a dose 30 mg/kg.; assay type: functional
[4] = system: Rattus norvegicus; test: In vitro percent decrease in cholesterol activity at 30 mg/kg in acute rat screen; assay type: functional; details: in the assay text read “In vivo” for “In vitro”
Procedure, shortened: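 Rats received a single gavage dose of 30 mg/kg, suspended in carboxymethylcellulose/Tween-20 in water, followed by one high-fat, high-cholesterol meal. The read-out was inhibition of the overnight rise in plasma total cholesterol, as percent change.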

[5] = system: Rattus norvegicus; test: Percent change in High Density Lipoproteins (HDL) in Chronic Cholesterol -Fed rat model at a dose 30 mg/kg; assay type: functional
Procedure, shortened: (§1)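 Rats ate a high-fat, high-cholesterol diet for 14 days. During the second week they received the test compound daily by gavage at 30 mg/kg, in a carboxymethylcellulose/Tween-20 aqueous vehicle. Plasma lipids (total cholesterol, HDL-C, non-HDL-C) were read as percent change.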

[6] = system: Rattus norvegicus; test: % change in total cholesterol in Chronic Cholesterol-Fed rat model at dose 30 mg/kg; assay type: functional; procedure, shortened: as §1
[7] = system: Rattus norvegicus; test: Percent change in non High Density Lipoproteins (HDL) in Chronic Cholesterol -Fed rat model at a dose 30 mg/kg
[8] = system: Oryctolagus cuniculus; test: Oral bioactivity expressed as %inhibition after 4 hours of drug administration (dose 25 mg/kg) in rabbit bioassay; assay type: functional
Procedure, shortened: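 Plasma was taken before dosing and at 1, 2 and 4 h. Plasma (0.2 mL) was hexane-extracted, dried and redissolved in chloroform/methanol 2:1. It was then tested for ACAT inhibition in the liver microsomal assay alongside spiked standards and a 2.5 µM CI-976 reference.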

[9] = system: Oryctolagus cuniculus; test: % change in total cholesterol(TC) versus progression control (PC) with out drug intervention in chronic cholesterol-fed rabbit model at a dose of 25 mg/kg; assay type: functional
Procedure, shortened: (§2)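 Male New Zealand rabbits (1-1.5 kg) were meal-fed 50 g/day of chow with 0.5% cholesterol, 3% coconut oil and 3% peanut oil. After 1 week, compound was added to the diet for 2 weeks at 5 or 25 mg/kg. Plasma total cholesterol came from cardiac blood of fasted animals after nitrogen asphyxiation. It was compared with cholesterol-fed progression controls or with T0, the start of drug intervention, when plasma cholesterol was taken 24 h after the drug meal.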

[10] = system: Oryctolagus cuniculus; test: Dose response in cholesterol fed rabbit after oral administration; assay type: functional
Procedure, shortened: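 Cholesterol-fed rabbit model with oral dosing across a dose series, 8 animals per dose. Plasma cholesterol reduction was averaged at each dose. ED50, the dose lowering plasma total cholesterol 50%, was calculated from these mean responses with the median-effect equation.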

[11] = system: Oryctolagus cuniculus; test: Percent change in total cholesterol(TC) versus (T0)- at which drug intervention begins at a dose of 25 mg/kg in the chronic cholesterol-fed rabbit model; assay type: functional; procedure, shortened: as §2
[12] = system: Oryctolagus cuniculus; test: % change in total cholesterol(TC) versus progression control (PC) with out drug intervention in chronic cholesterol-fed rabbit model at a dose of 5 mg/kg; assay type: functional; procedure, shortened: as §2
[13] = system: Rattus norvegicus; test: Change in total cholesterol in Chronic Cholesterol-Fed rat model at dose 30 mg/kg; assay type: functional; procedure, shortened: as §1

Structure (SMILES) | IC50 [1] [nM] | inhibition [2] [%] | Change [3] [%] | further results
CCCCCCCCCCCCn1nnc(C(C#N)C(=O)Nc2c(C(C)C)cccc2C(C)C)n1 (stereo unspecified) | > 5000 | 7 | <75 | 
CCCCCCCCCCCCn1nnc(C(C(=O)Nc2c(OC)ncnc2OC)c2ccccc2)n1 (stereo unspecified) | 13 | 39 | <56 | Decrease [4]: 66%
CCCCCCCCCCCCn1nnc(C(C(=O)NC(C)(C)C)c2ccccc2)n1 (stereo unspecified) | 3350 | 1 | 1 | 
CCCCCCCCCCCCn1nnc(C(C(=O)Nc2ccccc2)c2ccccc2)n1 (stereo unspecified) | 480 | 46 | 38 | 
CCCCCCCCCCCCn1nnc(C(C(=O)Nc2ccc(F)cc2F)c2ccccc2)n1 (stereo unspecified) | 31 | 1 | <70 | 
CCCCCCCCCCCCn1nnc(CC(=O)Nc2c(C(C)C)cccc2C(C)C)n1 | 5 | 91 | <64 | Change [5]: 82%; Change [6]: <42%; Change [7]: <63%
CCCCCCCCCCCCc1nnn(CC(=O)Nc2c(C(C)C)cccc2C(C)C)n1 | 6 | 95 | <68 | Change [5]: 165%; Change [6]: <72%; Decrease [4]: 68%; Change [7]: <81%
CCCCCCCCCCCCn1nnc(C(C)(C)C(=O)Nc2c(OC)cc(OC)cc2OC)n1 | 33 | 34 | <69 | 
CCCCCCCCCCCCn1nnc(C(C(=O)Nc2ccc3c(C)cc(C)nc3n2)c2ccccc2)n1 (stereo unspecified) | 1540 | 49 | 8 | 
CCCCCCCCCCCCn1nnc(C(C(=O)Nc2ccccn2)c2ccccc2)n1 (stereo unspecified) | 480 | 8 | 22 | 
CCCCCCCCCCCCn1nnc(C(C(=O)Nc2c(C)nn(C)c2C)c2ccccc2)n1 (stereo unspecified) | 13 | 66 | <62 | Change [5]: 28%; Decrease [4]: 66%
CCCCCCCCCCCCn1nnc(C(=O)Nc2c(C(C)C)cccc2C(C)C)n1 | 1060 | 33 | 23 | 
CCCCCCCCCCCCn1nnc(C(C(=O)Nc2ncccc2C)c2ccccc2)n1 (stereo unspecified) | 85 | 4 | <52 | 
CCCCCCCCCCCCn1nnc(CCC(=O)Nc2c(C(C)C)cccc2C(C)C)n1 | 30 | 17 | <47 | 
CCCCCCCCCCCCn1nnc(C(C(=O)NC2CC2)c2ccccc2)n1 (stereo unspecified) | 244 | 10 | <62 | 
CCCCCCCCCCCCn1nnc(C(C(=O)Nc2c(C(C)C)cccc2C(C)C)c2ccccn2)n1 (stereo unspecified) | 26 | 24 | <64 | 
CCCCCCCCCCCCc1nnn(CC(=O)Nc2c(OC)cc(OC)cc2OC)n1 | 56 | 61 | <69 | Change [5]: 3%; Change [6]: <44%; Decrease [4]: 69%; Change [7]: <46%
CCCCCCCCCCCCn1nnc(C(C(=O)Nc2c(C(C)C)cccc2C(C)C)c2nnn[nH]2)n1 (stereo unspecified) | > 5000 | 8 | <37 | 
CCCCCCCCCCCCn1nnc(C2(C(=O)Nc3c(OC)cc(OC)cc3OC)CCCC2)n1 | 63 | 16 | <56 | 
CCCCCCCCCCCCn1nnc(C(C(=O)Nc2c(C(C)C)cccc2C(C)C)c2ccccc2)n1 (stereo unspecified) |  | 47 | <66 | Change [9]: <73%; ED50 [10]: 1.2 mg/kg; Change [11]: <43%; inhibition in vivo at 25 mg/kg [8]: 96%; Change [12]: <61%; Change [5]: 27%; Change [13]: <38%; Decrease [4]: 66%; Change [7]: <40%
CCCCCCCCCCCCn1nnc(C(C(=O)Nc2c(OC)cc(OC)cc2OC)C2CCCCC2)n1 (stereo unspecified) | 28 | 8 | <61 | 

Further lines, with some results ahead:

IC50 [1] [nM] | inhibition [2] [%] | Structure (SMILES) | Change [3] [%] | further results
659 | 0 | CCCCCCCCCCCCn1nnc(C(C(=O)Nc2c(OC)cc(OC)cc2OC)c2ccc(N(C)C)cc2)n1 (stereo unspecified) | <62 | 
13600 | 7 | CCCCCCCCCCCCn1nnc(C(C#N)C(=O)Nc2c(OC)cc(OC)cc2OC)n1 (stereo unspecified) | <27 | 
221 | 10 | CCCCCCCCCCCCn1nnc(C(C(=O)Nc2c(OC)cc(OC)cc2OC)c2ccc(-c3ccccc3)cc2)n1 (stereo unspecified) | <43 | 
200 | 61 | CCCCCCCCCCCCn1nnc(C(C(=O)Nc2c(OC)cc(OC)cc2OC)c2ccc(OC)cc2)n1 (stereo unspecified) | <57 | 
1760 |  | CCCCCCCCCCCCn1nnc(C(F)C(=O)Nc2c(OC)cc(OC)cc2OC)n1 (stereo unspecified) |  | 
480 | 9 | CCCCCCCCCCCCn1nnc(CCC(=O)Nc2c(OC)cc(OC)cc2OC)n1 |  | 
270 | 13 | CCCCCCCCn1nnc(C(C(=O)Nc2c(OC)cc(OC)cc2OC)c2ccccc2)n1 (stereo unspecified) | <39 | 
24 | 66 | CCCCCCCCCCCCn1nnc(CC(=O)Nc2c(OC)cc(OC)cc2OC)n1 | <60 | 
59 | 23 | CCCCCCCCCCCCn1nnc(C(C(=O)Nc2c(OC)cc(OC)cc2OC)c2ccccn2)n1 (stereo unspecified) | <60 | 
53 | 55 | CCCCCCCCCCCCCCCCn1nnc(C(C(=O)Nc2c(OC)cc(OC)cc2OC)c2ccccc2)n1 (stereo unspecified) | <47 | Change [5]: 16%; Change [7]: -9%
49 | 77 | CCCCCCCCCCCCn1nnc(C(Cc2ccccc2)C(=O)Nc2c(OC)cc(OC)cc2OC)n1 (stereo unspecified) | <73 | inhibition in vivo at 25 mg/kg [8]: 0%; Change [5]: 27%; Change [6]: <48%; Change [7]: <50%
36 | 46 | CCCCCCCCCCCCn1nnc(C(C(=O)Nc2c(OC)cc(OC)cc2OC)c2ccc(F)cc2)n1 (stereo unspecified) | <68 | Change [5]: 12%; Change [7]: <53%
